According to ChEMBL document CHEMBL3526049 (Drug Metab Dispos, 2012):

Key:
[1] = Drug excretion in bile duct-cannulated MRP2 knockout Sprague-Dawley rat bile at 1 mg/kg, iv up to 24 hrs; assay type: ADME, organism-based; parameters: dose 1 mg/kg, route intravenous; conditions: read-out: Drug excretion
Procedure, shortened: (§1)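 Male Sprague-Dawley rats with bile-duct and femoral cannulation, housed in metabolism cages. Given an IV bolus of 1 mg/kg in 2 ml/kg 50% Cremophor EL in ethanol. Urine, bile and feces collected in toto 0–24 h, with cage wash at 24 h. Amounts quantified by LC-MS/MS and expressed as % of dose; n=6–12.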

[2] = AUC (infinity) in wild-type Sprague-Dawley rat at 1 mg/kg, iv by LC-MS/MS analysis; assay type: ADME, organism-based; parameters: time infinity, dose 1 mg/kg, route intravenous; conditions: plasma
[3] = AUC (infinity) in MRP2 knockout Sprague-Dawley rat at 5 mg/kg, po by LC-MS/MS analysis; assay type: ADME, organism-based; parameters: time infinity, dose 5 mg/kg, route oral; conditions: plasma
Procedure, shortened: (§2)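 Male Sprague-Dawley rats (knockouts age- and weight-matched to wild type), femoral-artery and vein cannulated, recovered ≥2 days. IV/oral crossover: 1 mg/kg IV bolus on day 0, then after a 3-day washout 5 mg/kg oral gavage in 10 ml/kg 50% Cremophor EL in ethanol. Arterial plasma 0–24 h, protein-precipitated, LC-MS/MS (positive ion, 1–5000 ng/ml). Noncompartmental analysis; n=5–9.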

Brain = assay: Drug uptake in MDR1A knockout Sprague-Dawley rat brain at 1 mg/kg, iv; assay type: ADME, organism-based; parameters: dose 1 mg/kg, route intravenous; conditions: in vivo
[4] = Half life in wild-type Sprague-Dawley rat at 1 mg/kg, iv by LC-MS/MS analysis; assay type: ADME, organism-based; parameters: dose 1 mg/kg, route intravenous; conditions: in vivo
Procedure, shortened: (§3)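 Male Sprague-Dawley rats (knockout or wild type matched for age and weight), femoral artery and vein cannulated, at least 2 days recovery. Crossover design: IV bolus 1 mg/kg on day 0 (saline with 0.2 M equivalents HCl), oral gavage 10 mg/kg on day 3 (water with 0.2 M equivalents HCl). Arterial plasma sampled to 24 h (Mdr1a oral arm to 4 h). Analysed by LC-MS/MS and noncompartmental analysis.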

[5] = Half life in MDR1A knockout Sprague-Dawley rat at 1 mg/kg, iv by LC-MS/MS analysis; assay type: ADME, organism-based; parameters: dose 1 mg/kg, route intravenous; conditions: in vivo; procedure, shortened: as §3
[6] = Drug excretion in bile duct-cannulated wild-type Sprague-Dawley rat bile at 1 mg/kg, iv up to 24 hrs; assay type: ADME, organism-based; parameters: dose 1 mg/kg, route intravenous; conditions: read-out: Drug excretion; procedure, shortened: as §1
[7] = Drug excretion in bile duct-cannulated MRP2 knockout Sprague-Dawley rat urine at 1 mg/kg, iv up to 24 hrs; assay type: ADME, organism-based; parameters: dose 1 mg/kg, route intravenous; conditions: read-out: Drug excretion; procedure, shortened: as §1
[8] = Oral bioavailability in MDR1A knockout Sprague-Dawley rat at 5 mg/kg by LC-MS/MS analysis; assay type: ADME, organism-based; conditions: in vivo
[9] = AUC (infinity) in MDR1A knockout Sprague-Dawley rat at 5 mg/kg, po by LC-MS/MS analysis; assay type: ADME, organism-based; parameters: time infinity, dose 5 mg/kg, route oral; conditions: plasma
[10] = Drug excretion in bile duct-cannulated wild-type Sprague-Dawley rat urine at 1 mg/kg, iv up to 24 hrs; assay type: ADME, organism-based; parameters: dose 1 mg/kg, route intravenous; conditions: read-out: Drug excretion; procedure, shortened: as §1
[11] = Cmax in wild-type Sprague-Dawley rat at 5 mg/kg, po by LC-MS/MS analysis; assay type: ADME, organism-based; parameters: dose 5 mg/kg, route oral; conditions: in vivo; procedure, shortened: as §2
[12] = AUC (infinity) in wild-type Sprague-Dawley rat at 5 mg/kg, po by LC-MS/MS analysis; assay type: ADME, organism-based; parameters: time infinity, dose 5 mg/kg, route oral; conditions: plasma; procedure, shortened: as §2
[13] = Clearance in BCRP knockout Sprague-Dawley rat at 1 mg/kg, iv by LC-MS/MS analysis; conditions: in vivo
[14] = Tmax in MRP2 knockout Sprague-Dawley rat at 5 mg/kg, po by LC-MS/MS analysis; assay type: ADME, organism-based; parameters: dose 5 mg/kg, route oral; conditions: in vivo; procedure, shortened: as §2
[15] = Half life in BCRP knockout Sprague-Dawley rat at 5 mg/kg, po by LC-MS/MS analysis; assay type: ADME, organism-based; parameters: dose 5 mg/kg, route oral; conditions: in vivo; procedure, shortened: as §2
[16] = Drug excretion in bile duct-cannulated BCRP knockout Sprague-Dawley rat bile at 1 mg/kg, iv up to 24 hrs; assay type: ADME, organism-based; parameters: dose 1 mg/kg, route intravenous; conditions: read-out: Drug excretion; procedure, shortened: as §1
[17] = Drug excretion in bile duct-cannulated BCRP knockout Sprague-Dawley rat urine at 1 mg/kg, iv up to 24 hrs; assay type: ADME, organism-based; parameters: dose 1 mg/kg, route intravenous; conditions: read-out: Drug excretion; procedure, shortened: as §1
[18] = AUC (infinity) in MDR1A knockout Sprague-Dawley rat at 1 mg/kg, iv by LC-MS/MS analysis; assay type: ADME, organism-based; parameters: time infinity, dose 1 mg/kg, route intravenous; conditions: plasma
[19] = Cmax in MDR1A knockout Sprague-Dawley rat at 5 mg/kg, po by LC-MS/MS analysis; assay type: ADME, organism-based; parameters: dose 5 mg/kg, route oral; conditions: in vivo; procedure, shortened: as §2
[20] = Drug excretion in bile duct-cannulated MRP2 knockout Sprague-Dawley rat feces at 1 mg/kg, iv up to 24 hrs; assay type: ADME, organism-based; parameters: dose 1 mg/kg, route intravenous; conditions: faeces, read-out: Drug excretion; procedure, shortened: as §1
[21] = AUC (infinity) in BCRP knockout Sprague-Dawley rat at 5 mg/kg, po by LC-MS/MS analysis; assay type: ADME, organism-based; parameters: time infinity, dose 5 mg/kg, route oral; conditions: plasma; procedure, shortened: as §2
[22] = Drug excretion in bile duct-cannulated BCRP knockout Sprague-Dawley rat feces at 1 mg/kg, iv up to 24 hrs; assay type: ADME, organism-based; parameters: dose 1 mg/kg, route intravenous; conditions: faeces, read-out: Drug excretion; procedure, shortened: as §1
Kidney = assay: Drug uptake in BCRP knockout Sprague-Dawley rat kidney at 1 mg/kg, iv; assay type: ADME, organism-based; parameters: dose 1 mg/kg, route intravenous; conditions: in vivo
[23] = Volume of distribution at steady state in MRP2 knockout Sprague-Dawley rat at 1 mg/kg, iv by LC-MS/MS analysis; assay type: ADME, organism-based; parameters: dose 1 mg/kg, route intravenous; conditions: in vivo, read-out: Vdss; procedure, shortened: as §3
Rattus norvegicus = assay: Clearance in MRP2 knockout Sprague-Dawley rat at 1 mg/kg, iv by LC-MS/MS analysis; conditions: in vivo

Structure (SMILES): CC(=O)O[C@H]1C(=O)[C@@]2(C)[C@H]([C@H](OC(=O)c3ccccc3)[C@]3(O)C[C@H](OC(=O)[C@H](O)[C@@H](NC(=O)c4ccccc4)c4ccccc4)C(C)=C1C3(C)C)[C@]1(OC(C)=O)CO[C@@H]1C[C@@H]2O [PACLITAXEL]
- dose excreted at 24 h [1]: 0.2%
- AUC(0-inf) [2]: 172 ng·h/mL
- AUC(0-inf) [3]: 622 ng·h/mL
- Drug uptake (Brain): Active
- half-life [4]: 432 min
- half-life [5]: 732 min
- dose excreted at 24 h [6]: 0.5%
- dose excreted at 24 h [7]: 4.5%
- bioavailability [8]: 47%
- AUC(0-inf) [9]: 746 ng·h/mL
- dose excreted at 24 h [10]: 3.1%
- Cmax [11]: 30 ng/mL
- AUC(0-inf) [12]: 88 ng·h/mL
- clearance [13]: 102 mL/min/kg
- Tmax [14]: 54 min
- half-life [15]: 318 min
- dose excreted at 24 h [16]: 0.1%
- dose excreted at 24 h [17]: 2%
- AUC(0-inf) [18]: 303 ng·h/mL
- Cmax [19]: 145 ng/mL
- dose excreted at 24 h [20]: 2.8%
- AUC(0-inf) [21]: 113 ng·h/mL
- dose excreted at 24 h [22]: 1%
- Drug uptake (Kidney): Active
- Vd [23]: 28.6 L/kg
- CL (Rattus norvegicus): 9.1 L/h/kg
